{
  "source": "paper PMC9290801",
  "about": "(Journal of Clinical Pharmacology, 2021)",
  "key": {"[1]": {"assay": "Physicochemical parameters"}, "[2]": {"settings": "cited from earlier work"}, "P‐glycoprotein (P‐gp)": {"system": "P‐glycoprotein (P‐gp)", "assay": "P-gp transport kinetics", "assay_type": "in vitro ADME", "method_in_brief": "(§1)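 Intestinal P-gp kinetics were estimated by the Troutman–Thakker approach, assuming one-site saturable Michaelis–Menten kinetics, with intrinsic clearance derived from Jmax and Km. The values were placed at the intestinal apical site (ADAM absorption, minimal PBPK) and at the hepatic canalicular site (full PBPK, tissue:plasma Kp 0.4).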"}, "P-glycoprotein (P-gp)": {"system": "P-glycoprotein (P-gp)", "assay": "P-gp transport kinetics", "assay_type": "in vitro ADME", "settings": "not told", "method_in_brief": "as §1"}, "[3]": {"settings": "cited from earlier work", "remark": "listed apart in the source"}, "[4]": {"settings": "coadministration with rifampicin vs selumetinib alone; cited from earlier work"}, "[5]": {"assay": "Blood-to-plasma ratio and plasma protein binding", "assay_type": "in vitro ADME"}, "CYP3A": {"system": "CYP3A", "assay": "CYP3A contribution to selumetinib clearance", "parameters": "species or system human"}, "[6]": {"assay": "Madin-Darby Canine Kidney II permeability measurement", "assay_type": "in vitro ADME", "settings": "dog, MDCK"}, "[7]": {"settings": "single oral dose, healthy adult subjects; cited from earlier work"}, "CYP2C19": {"system": "CYP2C19", "assay": "CYP2C19 contribution to selumetinib clearance", "parameters": "species or system human"}, "[8]": {"settings": "cited from earlier work", "remark": "listed apart in the source"}, "[9]": {"assay": "PBPK model absorption/distribution input parameters", "parameters": "species or system human", "settings": "Estimated based on observed Cmax and PK profile (Study NCT02093728)", "method_in_brief": "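Minimal 4-compartment PBPK model in Simcyp v17 with first-order absorption and a single adjusting compartment (intercompartmental clearance 8 L/h, from a population PK model). Compartment volume was fitted to observed Cmax and profile from a healthy-volunteer trial: 10 × 10 virtual subjects aged 18–44 years given a single oral 25 mg dose.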"}, "[10]": {"settings": "adults with solid tumors; cited from earlier work"}},
  "note": "Like-named read-outs stand apart in the source and are kept apart here.",
  "data": [
    {"compound": "Cn1cnc2c(F)c(Nc3ccc(Br)cc3Cl)c(C(=O)NOCCO)cc21", "note": "[selumetinib]", "values": [
      {"measurement": "logP", "setting": "[1]", "result": 3.88},
      {"measurement": "observed exposure (AUC from time 0 to 12 hours)", "setting": "[2]; SPRINT phase 2 cohort, 25 mg/m^2", "result": 2009, "unit": "ng·h/mL"},
      {"measurement": "maximum tolerated dose", "setting": "[2]; pediatric SPRINT phase 1, twice daily", "result": 25, "unit": "mg/m^2"},
      {"measurement": "terminal elimination half‐life", "setting": "[2]; pediatric patients, single oral dose", "result": "≈ 6 hours"},
      {"measurement": "maximal carrier‐mediated flux (Jmax)", "setting": "P‐glycoprotein (P‐gp); estimated, one‐site Michaelis‐Menten saturable kinetics", "result": 9.9, "unit": "pmol/min"},
      {"measurement": "P‐gp intrinsic clearance", "setting": "P‐glycoprotein (P‐gp); from Jmax and Km", "result": 0.62, "unit": "µL/min"},
      {"measurement": "Km", "setting": "P-glycoprotein (P-gp)", "result": 15.8, "unit": "µM"},
      {"measurement": "Observed geomean AUC (CV%)", "setting": "[3]; 25 mg dose+fluconazole", "result": 1770, "unit": "ng·h/mL"},
      {"measurement": "Observed geomean AUC (CV%)", "setting": "[3]; 25 mg dose+itraconazole", "result": 1760, "unit": "ng·h/mL"},
      {"measurement": "Observed geomean AUC (CV%)", "setting": "[3]; 25 mg single oral dose alone, healthy volunteers", "result": 1180, "unit": "ng·h/mL"},
      {"measurement": "decrease in AUC", "setting": "[4]", "result": 51, "unit": "%"},
      {"measurement": "reduction in Cmax", "setting": "[4]", "result": 26, "unit": "%"},
      {"measurement": "B:P (blood‐to‐plasma ratio)", "setting": "[5]; Report KPJ003", "result": 0.625},
      {"measurement": "fraction unbound", "setting": "[5]; plasma", "result": 0.016},
      {"measurement": "CYP3A CLint", "setting": "CYP3A; Retrograde from CLpo 19.6 L/h, fm 25%", "result": 0.568, "unit": "µL/min/pmol"},
      {"measurement": "fm (fraction metabolized) by CYP3A", "setting": "CYP3A; assigned according to DDI study with itraconazole", "result": 25, "unit": "%"},
      {"measurement": "Papp", "setting": "[6]", "result": 37.7, "unit": "×10⁻⁶ cm/s"},
      {"measurement": "absolute (oral) bioavailability", "setting": "[7]", "result": 62, "unit": "%"},
      {"measurement": "CYP2C19 CLint", "setting": "CYP2C19; Retrograde from CLpo 19.6 L/h, fm 15%", "result": 3.335, "unit": "µL/min/pmol"},
      {"measurement": "fm (fraction metabolized) by CYP2C19", "setting": "CYP2C19; assigned according to DDI study with fluconazole", "result": 15, "unit": "%"},
      {"measurement": "fraction of absorption (Oral dose → First pass)", "setting": "[8]; oral dose", "result": "> 71", "unit": "%"},
      {"measurement": "dose eliminated as unchanged in urine", "setting": "[8]; renal elimination", "result": "< 1 % of dose"},
      {"measurement": "Vsac (volume of single adjusting compartment)", "setting": "[9]", "result": 1, "unit": "L/kg"},
      {"measurement": "maximum tolerated dose", "setting": "[10]", "result": 75, "unit": "mg"}
    ]}
  ]
}
